Assay results as given in ChEMBL document CHEMBL1154962, “Novel 6-N-arylcarboxamidopyrazolo[4,3-d]pyrimidin-7-one derivatives as potential anti-cancer agents” (2010).

test system: HT-29; test: Cytotoxicity against human HT-29 cells at 100 uM after 2 days by sulforhodamine B assay; type: functional; settings: HT-29, 48 h
Outline: (§1)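 Five human cancer lines (HT-29, DU-145, A-549, SK-MEL-2, SK-OV-3) seeded at 3–7 × 10³ cells/well; compounds at 100 µM added in duplicate; 37 °C, 5% CO₂, two days. Fixed with formalin, SRB stained, washed with 1% acetic acid, dye solubilized in 10 mM unbuffered Tris base; OD at 520 nm. Read-out is % inhibition.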

Row | Structure (SMILES) | inhibition at 100 µM
1 | Cc1cccc(C(=O)Nn2c(CC3CCCCC3)nc3c(-c4ccc(Cl)cc4)n[nH]c3c2=O)c1 | 88.7%
2 | CCCCc1nc2c(-c3ccc(Cl)cc3)n[nH]c2c(=O)n1NC(=O)c1ccccc1 | 89.5%
3 | CCCCCc1nc2c(-c3ccc(Cl)cc3)n[nH]c2c(=O)n1NC(=O)c1ccccc1 | 90.1%

test system: DU-145; test: Cytotoxicity against human DU145 cells at 100 uM after 2 days by sulforhodamine B assay; type: functional; settings: DU-145, 48 h; outline: as §1

Row | Structure (SMILES) | inhibition at 100 µM
4 | Cc1cccc(C(=O)Nn2c(CC3CCCCC3)nc3c(-c4ccc(Cl)cc4)n[nH]c3c2=O)c1 | 85.9%
5 | CCCCc1nc2c(-c3ccc(Cl)cc3)n[nH]c2c(=O)n1NC(=O)c1ccccc1 | 93%
6 | CCCCCc1nc2c(-c3ccc(Cl)cc3)n[nH]c2c(=O)n1NC(=O)c1ccccc1 | 88.7%

test system: HT-29; test: Growth inhibition of human HT-29 cells after 2 days by MTT assay; type: functional; settings: HT-29, 48 h
Outline: (§2)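 HT-29 and DU-145 cells seeded at 5 × 10⁴ cells/mL; serial concentrations added in duplicate; 37 °C, 5% CO₂, two days. MTT dye (Cell Titer96) for up to 4 h at 37 °C, then solubilization/stop mix overnight at room temperature; OD at 570 nm. GI₅₀ = concentration giving 50% growth inhibition; mean ± SEM of three or more experiments; doxorubicin as internal standard.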

Row | Structure (SMILES) | GI50
7 | Cc1cccc(C(=O)Nn2c(CC3CCCCC3)nc3c(-c4ccc(Cl)cc4)n[nH]c3c2=O)c1 | 440 nM
8 | CCCCc1nc2c(-c3ccc(Cl)cc3)n[nH]c2c(=O)n1NC(=O)c1ccccc1 | 710 nM
9 | CCCCCc1nc2c(-c3ccc(Cl)cc3)n[nH]c2c(=O)n1NC(=O)c1ccccc1 | 2260 nM

test system: DU-145; test: Growth inhibition of human DU145 cells after 2 days by MTT assay; type: functional; settings: DU-145, 48 h; outline: as §2

Row | Structure (SMILES) | GI50
10 | Cc1cccc(C(=O)Nn2c(CC3CCCCC3)nc3c(-c4ccc(Cl)cc4)n[nH]c3c2=O)c1 | 1070 nM
11 | CCCCc1nc2c(-c3ccc(Cl)cc3)n[nH]c2c(=O)n1NC(=O)c1ccccc1 | 29100 nM
12 | CCCCCc1nc2c(-c3ccc(Cl)cc3)n[nH]c2c(=O)n1NC(=O)c1ccccc1 | 22100 nM

target: T1, Aurora kinase A (Homo sapiens) (UniProt O14965); test: Inhibition of human Aurora A at 10 uM; settings: not given
T1 sequence (whole entry): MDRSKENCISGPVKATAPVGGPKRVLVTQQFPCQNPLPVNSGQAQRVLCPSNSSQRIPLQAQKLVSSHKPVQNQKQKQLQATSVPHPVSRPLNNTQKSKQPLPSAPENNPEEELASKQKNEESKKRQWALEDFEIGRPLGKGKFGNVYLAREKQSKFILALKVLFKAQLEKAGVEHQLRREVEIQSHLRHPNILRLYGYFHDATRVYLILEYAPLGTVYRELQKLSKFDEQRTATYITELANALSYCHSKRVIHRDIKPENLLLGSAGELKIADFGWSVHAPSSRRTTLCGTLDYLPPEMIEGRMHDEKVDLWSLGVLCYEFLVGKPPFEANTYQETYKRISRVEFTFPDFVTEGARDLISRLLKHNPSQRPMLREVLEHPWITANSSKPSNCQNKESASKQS

Row | Structure (SMILES) | inhibition
13 | Cc1cccc(C(=O)Nn2c(CC3CCCCC3)nc3c(-c4ccc(Cl)cc4)n[nH]c3c2=O)c1 | 82%
14 | CCCCc1nc2c(-c3ccc(Cl)cc3)n[nH]c2c(=O)n1NC(=O)c1ccccc1 | 84%
15 | CCCCCc1nc2c(-c3ccc(Cl)cc3)n[nH]c2c(=O)n1NC(=O)c1ccccc1 | 91%

target: Glycogen synthase kinase-3 beta (Homo sapiens) (UniProt P49841); test: Inhibition of human GSK3-beta at 10 uM; settings: not given
Sequence (P49841 whole entry, looked up): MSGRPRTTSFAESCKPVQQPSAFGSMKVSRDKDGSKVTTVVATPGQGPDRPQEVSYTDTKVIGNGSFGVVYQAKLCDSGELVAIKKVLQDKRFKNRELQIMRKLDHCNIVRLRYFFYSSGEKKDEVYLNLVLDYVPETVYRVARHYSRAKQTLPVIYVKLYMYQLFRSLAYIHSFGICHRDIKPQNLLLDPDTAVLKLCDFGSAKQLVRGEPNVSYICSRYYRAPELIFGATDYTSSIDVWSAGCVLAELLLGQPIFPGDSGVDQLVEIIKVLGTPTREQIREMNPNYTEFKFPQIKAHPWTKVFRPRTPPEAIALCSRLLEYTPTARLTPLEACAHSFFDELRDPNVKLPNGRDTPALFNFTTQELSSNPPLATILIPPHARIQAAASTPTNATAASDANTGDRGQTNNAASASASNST

Row | Structure (SMILES) | inhibition
16 | Cc1cccc(C(=O)Nn2c(CC3CCCCC3)nc3c(-c4ccc(Cl)cc4)n[nH]c3c2=O)c1 | 89%
17 | CCCCc1nc2c(-c3ccc(Cl)cc3)n[nH]c2c(=O)n1NC(=O)c1ccccc1 | 89%
18 | CCCCCc1nc2c(-c3ccc(Cl)cc3)n[nH]c2c(=O)n1NC(=O)c1ccccc1 | 92%

target: Epidermal growth factor receptor (Homo sapiens) (UniProt P00533); test: Inhibition of human EGFR assessed as remaining enzyme activity at 10 uM; values are per cent of control; settings: not given
Sequence (P00533 whole entry): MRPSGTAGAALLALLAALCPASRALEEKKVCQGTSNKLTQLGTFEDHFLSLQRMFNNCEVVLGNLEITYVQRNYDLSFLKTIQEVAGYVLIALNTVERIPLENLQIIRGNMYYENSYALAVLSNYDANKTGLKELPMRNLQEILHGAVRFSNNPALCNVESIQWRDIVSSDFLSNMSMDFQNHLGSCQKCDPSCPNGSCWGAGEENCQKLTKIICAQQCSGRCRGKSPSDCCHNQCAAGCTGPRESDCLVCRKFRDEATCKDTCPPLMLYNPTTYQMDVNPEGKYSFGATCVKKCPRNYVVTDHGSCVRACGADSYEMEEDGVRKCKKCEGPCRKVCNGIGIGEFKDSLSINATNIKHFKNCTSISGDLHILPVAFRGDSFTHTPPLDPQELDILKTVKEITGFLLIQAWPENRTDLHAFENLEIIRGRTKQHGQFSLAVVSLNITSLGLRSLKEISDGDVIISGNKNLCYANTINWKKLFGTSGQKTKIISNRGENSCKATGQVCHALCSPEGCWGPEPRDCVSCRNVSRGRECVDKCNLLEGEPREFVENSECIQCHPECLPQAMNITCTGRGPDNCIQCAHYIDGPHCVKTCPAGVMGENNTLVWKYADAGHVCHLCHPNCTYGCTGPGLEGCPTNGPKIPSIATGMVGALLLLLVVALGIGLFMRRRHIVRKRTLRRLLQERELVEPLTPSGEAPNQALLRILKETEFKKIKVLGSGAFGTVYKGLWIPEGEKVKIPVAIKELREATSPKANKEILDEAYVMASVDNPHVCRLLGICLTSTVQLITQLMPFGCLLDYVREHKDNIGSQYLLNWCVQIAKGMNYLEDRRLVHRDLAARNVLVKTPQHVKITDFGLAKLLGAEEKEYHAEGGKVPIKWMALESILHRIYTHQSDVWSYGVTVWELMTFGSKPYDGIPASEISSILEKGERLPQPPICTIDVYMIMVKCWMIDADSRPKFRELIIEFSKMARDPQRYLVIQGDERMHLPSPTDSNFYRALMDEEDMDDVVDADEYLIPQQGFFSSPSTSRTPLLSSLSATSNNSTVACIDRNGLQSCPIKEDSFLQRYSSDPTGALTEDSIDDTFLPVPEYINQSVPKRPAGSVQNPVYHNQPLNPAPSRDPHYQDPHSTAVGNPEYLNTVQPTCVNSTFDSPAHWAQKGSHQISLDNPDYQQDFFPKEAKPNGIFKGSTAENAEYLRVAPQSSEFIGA

Row | Structure (SMILES) | residual activity
19 | Cc1cccc(C(=O)Nn2c(CC3CCCCC3)nc3c(-c4ccc(Cl)cc4)n[nH]c3c2=O)c1 | 85%
20 | CCCCc1nc2c(-c3ccc(Cl)cc3)n[nH]c2c(=O)n1NC(=O)c1ccccc1 | 86%
21 | CCCCCc1nc2c(-c3ccc(Cl)cc3)n[nH]c2c(=O)n1NC(=O)c1ccccc1 | 76%

target: T1, Aurora kinase A (Homo sapiens); test: Inhibition of human Aurora A assessed as remaining enzyme activity at 10 uM; values are per cent of control; settings: not given

Row | Structure (SMILES) | residual activity
22 | Cc1cccc(C(=O)Nn2c(CC3CCCCC3)nc3c(-c4ccc(Cl)cc4)n[nH]c3c2=O)c1 | 18%
23 | CCCCc1nc2c(-c3ccc(Cl)cc3)n[nH]c2c(=O)n1NC(=O)c1ccccc1 | 16%
24 | CCCCCc1nc2c(-c3ccc(Cl)cc3)n[nH]c2c(=O)n1NC(=O)c1ccccc1 | 9%

target: Glycogen synthase kinase-3 beta (Homo sapiens) (UniProt P49841); test: Inhibition of human GSK3-beta assessed as remaining enzyme activity at 10 uM; values are per cent of control; settings: not given

Row | Structure (SMILES) | residual activity
25 | Cc1cccc(C(=O)Nn2c(CC3CCCCC3)nc3c(-c4ccc(Cl)cc4)n[nH]c3c2=O)c1 | 11%
26 | CCCCc1nc2c(-c3ccc(Cl)cc3)n[nH]c2c(=O)n1NC(=O)c1ccccc1 | 11%
27 | CCCCCc1nc2c(-c3ccc(Cl)cc3)n[nH]c2c(=O)n1NC(=O)c1ccccc1 | 8%

target: Platelet-derived growth factor receptor alpha (Homo sapiens) (UniProt P16234); test: Inhibition of human PDGFRalpha assessed as remaining enzyme activity at 10 uM; values are per cent of control; settings: not given
Sequence (P16234 whole entry): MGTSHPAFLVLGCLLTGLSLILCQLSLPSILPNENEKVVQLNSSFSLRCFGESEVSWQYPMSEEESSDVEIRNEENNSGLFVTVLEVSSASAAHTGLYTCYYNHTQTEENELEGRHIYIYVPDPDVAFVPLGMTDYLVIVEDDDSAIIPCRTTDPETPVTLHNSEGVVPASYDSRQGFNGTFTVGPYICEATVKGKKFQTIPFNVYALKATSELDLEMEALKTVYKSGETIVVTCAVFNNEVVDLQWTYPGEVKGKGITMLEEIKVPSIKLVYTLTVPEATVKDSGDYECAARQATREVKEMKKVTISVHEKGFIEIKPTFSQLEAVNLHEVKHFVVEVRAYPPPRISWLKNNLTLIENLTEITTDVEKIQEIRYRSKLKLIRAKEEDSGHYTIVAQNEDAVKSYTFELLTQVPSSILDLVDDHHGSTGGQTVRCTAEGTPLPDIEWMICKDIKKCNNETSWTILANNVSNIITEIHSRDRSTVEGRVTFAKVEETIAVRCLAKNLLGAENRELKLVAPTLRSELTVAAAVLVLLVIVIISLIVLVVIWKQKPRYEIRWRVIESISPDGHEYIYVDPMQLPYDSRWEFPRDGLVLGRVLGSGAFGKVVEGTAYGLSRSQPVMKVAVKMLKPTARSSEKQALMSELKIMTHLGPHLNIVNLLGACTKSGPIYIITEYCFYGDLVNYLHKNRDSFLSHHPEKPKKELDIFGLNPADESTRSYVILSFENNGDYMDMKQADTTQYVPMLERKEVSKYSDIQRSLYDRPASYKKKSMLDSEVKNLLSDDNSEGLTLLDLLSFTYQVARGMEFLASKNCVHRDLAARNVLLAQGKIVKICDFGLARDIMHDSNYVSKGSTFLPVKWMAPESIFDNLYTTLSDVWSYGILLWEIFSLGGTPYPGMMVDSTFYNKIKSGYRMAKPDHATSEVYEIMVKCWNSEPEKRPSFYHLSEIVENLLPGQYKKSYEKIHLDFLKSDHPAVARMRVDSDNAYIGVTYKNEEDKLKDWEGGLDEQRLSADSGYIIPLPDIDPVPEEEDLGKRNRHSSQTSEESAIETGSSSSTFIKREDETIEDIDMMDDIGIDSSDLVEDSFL

Row | Structure (SMILES) | residual activity
28 | Cc1cccc(C(=O)Nn2c(CC3CCCCC3)nc3c(-c4ccc(Cl)cc4)n[nH]c3c2=O)c1 | 95%
29 | CCCCc1nc2c(-c3ccc(Cl)cc3)n[nH]c2c(=O)n1NC(=O)c1ccccc1 | 105%
30 | CCCCCc1nc2c(-c3ccc(Cl)cc3)n[nH]c2c(=O)n1NC(=O)c1ccccc1 | 99%
